PMC8451875 (British Journal of Clinical Pharmacology, 2021)

What was measured:
[1] = Phase I 2-way drug interaction study, steady-state plasma pharmacokinetics; assay type: in vivo, healthy adults
Procedure, shortened: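 After an overnight fast of ≥8 h and a moderate-fat meal 30 min before dosing, each drug was given once daily in fixed sequence. Plasma was sampled predose daily, then postdose on the final dosing day at 1–24 h, extended to 72 h or 96 h. Noncompartmental ln-transformed AUC0-t, Cmax and Ct were fitted by linear mixed model (period fixed, participant random) for GMR and 90% CI. t1/2 was descriptive.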

[2] = healthy participants administered GSK3640254; cited from earlier work
HIV‐1 subtypes = settings: no cross-resistance to currently approved antiretroviral treatments; cited from earlier work
[3] = Phase I 2-way drug interaction study, safety and tolerability; assay type: in vivo, healthy adults; settings: for overall drug interaction, tolerability and safety finding: administered alone or in combination, healthy adults
Procedure, shortened: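 Open-label, fixed-sequence study in healthy men and women aged 18–55 years with BMI 18.5–31.0 kg/m2. Each drug was given alone and in combination, with a moderate-fat meal 30 min before dosing. Adverse events were monitored along with clinical laboratory values, vital signs, electrocardiography and physical examination, and summarised descriptively.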

[4] = dolutegravir 50 mg + GSK3640254 200 mg QD, after Day 7 dose, n = 16

| Compound | GSK3640254 t1/2, geometric mean (SD Ln) [1, 4] | AUC ([1]; human, plasma, 200 mg) [ng·h/mL] | Cmax ([1]; human, plasma, 200 mg) [ng/mL] | Tmax ([1]; human, plasma, 200 mg) [h] | concentration at 24 h ([1]; human, plasma, 200 mg) [ng/mL] | most commonly reported adverse event [2] | inhibition across HIV‐1 subtypes (HIV‐1 subtypes) | contact dermatitis at the electrocardiographic electrode site ([3]; 16 participants per treatment) [event] | overall drug interaction, tolerability and safety finding [3] | dolutegravir Tmax (median [min, max]) ([1]; dolutegravir 50 mg + GSK3640254 200 mg QD, Day 7, n = 16) | dolutegravir t1/2, geometric mean (SD Ln) [1, 4] | dolutegravir Cmax, geometric mean (SD Ln) ([1]; dolutegravir 50 mg QD alone, Day 5, steady state, moderate-fat meal, plasma, n = 16) | dolutegravir t1/2, geometric mean (SD Ln) ([1]; dolutegravir 50 mg QD alone, after Day 5 dose, n = 16) | concentration at 24 h ([1]; human, plasma, 50 mg) [ng/mL] |
| --- | --- | --- | --- | --- | --- | --- | --- | --- | --- | --- | --- | --- | --- | --- |
| C=C(C)[C@@H]1CC[C@]2(NCCN3CCS(=O)(=O)CC3)CC[C@]3(C)[C@H](CC[C@@H]4[C@@]5(C)CC=C(C6=CC[C@@](CF)(C(=O)O)CC6)C(C)(C)[C@@H]5CC[C@]43C)[C@@H]12 [GSK3640254] | 23.42 (1.16) h | 26700 | 1680 | 5 | 860 | headaches | demonstrated inhibition | 1 | not associated with drug–drug interactions or major tolerability or safety findings |  |  |  |  |  |
| C[C@@H]1CCO[C@H]2Cn3cc(C(=O)NCc4ccc(F)cc4F)c(=O)c(O)c3C(=O)N12 [dolutegravir, reference compound] |  |  |  |  |  |  |  |  | not associated with drug–drug interactions or major tolerability or safety findings | 3.0 (1.0, 4.5) h | 14.69 (1.13) h | 4.96 (1.18) μg/mL | 14.49 (1.13) h | 1370 |
